The values below come from ChEMBL document CHEMBL1137737, “Synthesis, antimicrobial and cytotoxic activities of 1,3,4-oxadiazoles, 1,3,4-thiadiazoles and 1,2,4-triazoles” (Eur J Med Chem, 2009).

Values after ≈ are worked out from the molar mass of the structure shown. Active and inactive are the calls of the source. The rule behind the calls is not given here.

The test system of experiment [1] is Klebsiella pneumoniae. As to the kind of experiment: Antibacterial activity against Klebsiella pneumoniae NCIM 2957 at 100 ug/disk after 24 hrs by agar disc-diffusion method. The settings on record: NCIM 2957, 24 h, read-out: DIZ. In kind it is functional. The essentials: (§1)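 Sterile 6 mm filter-paper discs are soaked in compound solution in DMSO and placed on nutrient agar plates already inoculated with each organism. Plates are incubated at 37 °C. The diameter of the growth-inhibition zone is read after 24 h for bacteria and after 48 h for fungi.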

For experiment [2], the system named is Bacillus subtilis. As to the kind of experiment: Antibacterial activity against Bacillus subtilis NCIM 2063 after 24 hrs by microdilution susceptibility method. The settings on record: NCIM 2063, 24 h. Format: functional. The essentials: (§2)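 This is a microdilution susceptibility test. Organism suspensions are inoculated into wells holding the dilution series, then incubated at 36 °C for 24 h (bacteria) or 48 h (fungi). MIC is the lowest concentration giving no turbidity, i.e. complete inhibition of visible growth.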
A general note: Broth dilution looks for growth in wells or tubes with falling amounts of substance.

The subject of experiment [3] is Aspergillus niger. As to the kind of experiment: Antifungal activity against Aspergillus niger NCIM 596 after 48 hrs by microdilution susceptibility method. The settings on record: NCIM 596, 48 h. In kind it is functional. In outline: as §2
For experiment [4], the system named is Staphylococcus aureus. As to the kind of experiment: Antibacterial activity against Staphylococcus aureus NCIM 5021 at 200 ug/disk after 24 hrs by agar disc-diffusion method. Format: functional. The settings on record: NCIM 5021, 24 h, read-out: DIZ. In outline: as §1
A general note: A growth-free zone around the sample is the usual read-out of agar diffusion tests.

Experiment [5] deals with Curvularia lunata. Kind of experiment: Antifungal activity against Curvularia lunata NCIM 716 at 200 ug/disk after 48 hrs by agar disc-diffusion method. In kind it is functional. The settings on record: NCIM 716, 48 h, read-out: DIZ. In outline:
as §1

Experiment [6] has as its system A549. Kind of experiment: Cytotoxicity against human A549 cells at 250 uM by MTT assay in presence of 0.2% fetal bovine serum. In kind it is functional. In outline:
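MTT viability assay on A549 cells as for the other cytotoxicity lines, but with 0.2% serum in the medium in place of 10% FBS. Compounds are diluted in medium from a 10 mM DMSO stock and exposure lasts 48 h.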

Experiment [7] has as its system Fusarium solani. Kind of experiment: Antifungal activity against Fusarium solani NCIM 1330 after 48 hrs by microdilution susceptibility method. In kind it is functional. The settings on record: NCIM 1330, 48 h. In outline:
as §2

The test system of experiment [8] is Proteus vulgaris. As to the kind of experiment: Antibacterial activity against Proteus vulgaris NCIM 2027 at 100 ug/disk after 24 hrs by agar disc-diffusion method. The settings on record: NCIM 2027, 24 h, read-out: DIZ. In kind it is functional. The essentials: as §1
Experiment [9] deals with Curvularia lunata. Kind of experiment: Antifungal activity against Curvularia lunata NCIM 716 after 48 hrs by microdilution susceptibility method. In kind it is functional. The settings on record: NCIM 716, 48 h. The essentials: as §2
In experiment [10] the test system is A549. As to the kind of experiment: Cytotoxicity against human A549 cells at 250 uM by MTT assay relative to control. In kind it is functional. The essentials:
(§3)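 A549 lung adenocarcinoma cells are grown in DMEM with 10% FBS and penicillin–streptomycin. Compounds come from a 10 mM DMSO stock, are diluted in medium, and are added 2–4 h after plating. Viability is (treated − background)/(untreated − background) × 100, with a DMSO vehicle control. The experiment was run in duplicate with triplicate readings.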
Background: Tetrazolium assays rely on reduction of a dye to a coloured formazan, in cell work by metabolically active cells.

Experiment [11] concerns Proteus vulgaris. Kind of experiment: Antibacterial activity against Proteus vulgaris NCIM 2027 at 200 ug/disk after 24 hrs by agar disc-diffusion method. In kind it is functional. The conditions noted are these: NCIM 2027, 24 h, read-out: DIZ. The essentials: as §1
Experiment [12] relates to Fusarium solani. Kind of experiment: Antifungal activity against Fusarium solani NCIM 1330 at 200 ug/disk after 48 hrs by agar disc-diffusion method. Format: functional. The settings on record: NCIM 1330, 48 h, read-out: DIZ. In outline:
as §1

Experiment [13] has as its system Aspergillus niger. Kind of experiment: Antifungal activity against Aspergillus niger NCIM 596 at 100 ug/disk after 48 hrs by agar disc-diffusion method. The conditions noted are these: NCIM 596, 48 h, read-out: DIZ. Format: functional. The essentials: as §1
Experiment [14] concerns Fusarium solani. As to the kind of experiment: Antifungal activity against Fusarium solani NCIM 1330 at 100 ug/disk after 48 hrs by agar disc-diffusion method. Format: functional. The conditions noted are these: NCIM 1330, 48 h, read-out: DIZ. The essentials: as §1
Experiment [15] has as its system Klebsiella pneumoniae. As to the kind of experiment: Antibacterial activity against Klebsiella pneumoniae NCIM 2957 at 200 ug/disk after 24 hrs by agar disc-diffusion method. In kind it is functional. The settings on record: NCIM 2957, 24 h, read-out: DIZ. The essentials: as §1
Experiment [16] has as its system Bacillus subtilis. As to the kind of experiment: Antibacterial activity against Bacillus subtilis NCIM 2063 at 200 ug/disk after 24 hrs by agar disc-diffusion method. Format: functional. The settings on record: NCIM 2063, 24 h, read-out: DIZ. The essentials: as §1
The subject of experiment [17] is A549. As to the kind of experiment: Cytotoxicity against human A549 cells at 250 uM by MTT assay. In kind it is functional, cell-based. The essentials: as §3
Experiment [18] deals with Staphylococcus aureus. As to the kind of experiment: Antibacterial activity against Staphylococcus aureus NCIM 5021 at 100 ug/disk after 24 hrs by agar disc-diffusion method. In kind it is functional. The settings on record: NCIM 5021, 24 h, read-out: DIZ. In outline: as §1
For experiment [19], the system named is Bacillus subtilis. As to the kind of experiment: Antibacterial activity against Bacillus subtilis NCIM 2063 at 100 ug/disk after 24 hrs by agar disc-diffusion method. The settings on record: NCIM 2063, 24 h, read-out: DIZ. Format: functional. The essentials:
as §1

Experiment [20] deals with Klebsiella pneumoniae. As to the kind of experiment: Antibacterial activity against Klebsiella pneumoniae NCIM 2957 after 24 hrs by microdilution susceptibility method. Format: functional. The conditions noted are these: NCIM 2957, 24 h. In outline: as §2
The test system of experiment [21] is Aspergillus niger. As to the kind of experiment: Antifungal activity against Aspergillus niger NCIM 596 at 200 ug/disk after 48 hrs by agar disc-diffusion method. In kind it is functional. The settings on record: NCIM 596, 48 h, read-out: DIZ. In outline: as §1
The test system of experiment [22] is Curvularia lunata. Kind of experiment: Antifungal activity against Curvularia lunata NCIM 716 at 100 ug/disk after 48 hrs by agar disc-diffusion method. Format: functional. The conditions noted are these: NCIM 716, 48 h, read-out: DIZ. The essentials:
as §1

Experiment [23] has as its system Staphylococcus aureus. Kind of experiment: Antibacterial activity against Staphylococcus aureus NCIM 5021 after 24 hrs by microdilution susceptibility method. Format: functional. The conditions noted are these: NCIM 5021, 24 h. In outline:
as §2

Experiment [24] has as its system Proteus vulgaris. Kind of experiment: Antibacterial activity against Proteus vulgaris NCIM 2027 after 24 hrs by microdilution susceptibility method. The settings on record: NCIM 2027, 24 h. Format: functional. In outline:
as §2

As for `Nn1c(CS(=O)(=O)Cc2ccc(Cl)cc2)nnc1-c1ccccc1Cl`, the zone of inhibition at 100 µg/disc in the experiment on Klebsiella pneumoniae [1] turned out to be 33 mm; in the experiment on Proteus vulgaris [8], 31 mm; in the experiment with Aspergillus niger [13] it was 22 mm; with Fusarium solani [14] it was 29 mm; with Staphylococcus aureus [18], 32 mm; in the experiment with Bacillus subtilis [19], 37 mm. Also, the zone of inhibition at 100 µg/disc with Curvularia lunata [22] is 27 mm. The MIC is 25 µg/mL (≈ 62.9 µM) against Bacillus subtilis [2]; 50 µg/mL (≈ 126 µM) in the experiment on Aspergillus niger [3]; 100 µg/mL (≈ 252 µM) against Fusarium solani [7]; 50 µg/mL (≈ 126 µM) in the experiment on Curvularia lunata [9]; 50 µg/mL (≈ 126 µM) against Klebsiella pneumoniae [20]; 25 µg/mL (≈ 62.9 µM) against Staphylococcus aureus [23]. Also, the minimal inhibitory concentration (MIC) in the experiment on Proteus vulgaris [24] was found to be 100 µg/mL (≈ 252 µM). The zone of inhibition at 200 µg/disc in the experiment with Staphylococcus aureus [4] amounted to 37 mm; with Curvularia lunata [5], 31 mm; with Proteus vulgaris [11], 34 mm; in the experiment with Fusarium solani [12], 32 mm; in the experiment with Klebsiella pneumoniae [15], 36 mm; in the experiment with Bacillus subtilis [16] it was 39 mm. The zone of inhibition at 200 µg/disc in the experiment with Aspergillus niger [21] worked out at 24 mm. Also, the Activity with A549 [6] and in the experiment on A549 [10] was 50% throughout. In addition, in the experiment on A549 [17], the outcome was Active.
Regarding `O=S(=O)(Cc1ccc(Cl)cc1)Cc1nnc(-c2ccccc2Cl)o1`, the zone of inhibition at 100 µg/disc was 17 mm with Klebsiella pneumoniae [1]; 15 mm with Proteus vulgaris [8]; 17 mm with Aspergillus niger [13]; 18 mm in the experiment with Fusarium solani [14]; 20 mm with Staphylococcus aureus [18]; 19 mm in the experiment on Bacillus subtilis [19]. Moreover, in the experiment on Curvularia lunata [22], the zone of inhibition at 100 µg/disc is 16 mm. Besides, the MIC was found to be 400 µg/mL (≈ 1040 µM) in the experiment on Bacillus subtilis [2]; 200 µg/mL (≈ 522 µM) against Aspergillus niger [3]; 200 µg/mL (≈ 522 µM) against Fusarium solani [7]; 200 µg/mL (≈ 522 µM) in the experiment with Curvularia lunata [9]; 200 µg/mL (≈ 522 µM) with Staphylococcus aureus [23]. The zone of inhibition at 200 µg/disc with Staphylococcus aureus [4] worked out at 23 mm; in the experiment with Curvularia lunata [5], 19 mm; in the experiment with Proteus vulgaris [11], 18 mm; in the experiment on Fusarium solani [12], 22 mm; with Klebsiella pneumoniae [15], 20 mm; in the experiment on Bacillus subtilis [16], 21 mm. For the same compound, the zone of inhibition at 200 µg/disc in the experiment on Aspergillus niger [21] was 21 mm. In addition, the Activity with A549 [6] and with A549 [10] was 50% each time.
Take `Nn1c(CS(=O)(=O)Cc2ccccc2)nnc1-c1ccccc1`: the zone of inhibition at 100 µg/disc in the experiment with Klebsiella pneumoniae [1] turned out to be 18 mm; in the experiment with Proteus vulgaris [8], 17 mm; with Aspergillus niger [13], 17 mm; in the experiment with Fusarium solani [14], 19 mm; with Staphylococcus aureus [18], 22 mm; in the experiment with Bacillus subtilis [19], 23 mm. The zone of inhibition at 100 µg/disc with Curvularia lunata [22] came out at 22 mm. For the same compound, the MIC with Bacillus subtilis [2] was determined as 400 µg/mL (≈ 1220 µM); in the experiment with Aspergillus niger [3] it was 400 µg/mL (≈ 1220 µM); with Fusarium solani [7] it was 200 µg/mL (≈ 609 µM); with Curvularia lunata [9], 200 µg/mL (≈ 609 µM); in the experiment on Klebsiella pneumoniae [20], 200 µg/mL (≈ 609 µM); against Staphylococcus aureus [23], 400 µg/mL (≈ 1220 µM). The same compound showed an MIC in the experiment on Proteus vulgaris [24] of 200 µg/mL (≈ 609 µM). The zone of inhibition at 200 µg/disc in the experiment on Staphylococcus aureus [4] was 24 mm; with Curvularia lunata [5], 24 mm; with Proteus vulgaris [11], 22 mm; with Fusarium solani [12], 21 mm; with Klebsiella pneumoniae [15] it was 22 mm; with Bacillus subtilis [16], 26 mm. Further, in the experiment with Aspergillus niger [21], the zone of inhibition at 200 µg/disc was 21 mm.
Consider `O=S(=O)(Cc1ccccc1)Cc1nnc(-c2ccccc2)s1`, for which the zone of inhibition at 100 µg/disc turned out to be 17 mm with Klebsiella pneumoniae [1]; 16 mm in the experiment on Proteus vulgaris [8]; 16 mm with Aspergillus niger [13]; 18 mm in the experiment on Fusarium solani [14]; 24 mm in the experiment with Staphylococcus aureus [18]; 22 mm in the experiment on Bacillus subtilis [19]. In addition, the zone of inhibition at 100 µg/disc in the experiment on Curvularia lunata [22] came to 21 mm. Also, the MIC in the experiment with Bacillus subtilis [2], against Aspergillus niger [3], with Fusarium solani [7], with Curvularia lunata [9], against Klebsiella pneumoniae [20] and in the experiment on Staphylococcus aureus [23] was 200 µg/mL (≈ 605 µM) each time. This compound gave an MIC in the experiment on Proteus vulgaris [24] of 400 µg/mL (≈ 1210 µM). Besides, the zone of inhibition at 200 µg/disc stood at 29 mm in the experiment on Staphylococcus aureus [4]; 23 mm in the experiment on Curvularia lunata [5]; 24 mm with Proteus vulgaris [11]; 20 mm in the experiment with Fusarium solani [12]; 22 mm with Klebsiella pneumoniae [15]; 25 mm with Bacillus subtilis [16]. In addition, in the experiment with Aspergillus niger [21], the zone of inhibition at 200 µg/disc stood at 19 mm.

The MIC is the lowest concentration found to suppress growth.
